In ChEMBL document CHEMBL1137711, “Design, synthesis, structure-activity relationship and antibacterial activity series of novel imidazo fused quinolone carboxamides” (2009):
Converted amounts (≈) assume the structure as drawn. The source made the active and inactive calls. The rule behind the calls is not given here.

Tests used:
Type in all cases: functional
[1] = tested on: Staphylococcus aureus; experiment: Antibacterial activity against Staphylococcus aureus after 24 hrs by broth dilution method
Outline: (§1)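 MIC by broth dilution (NCCLS 1982) in nutrient broth, test compound serially diluted across tubes 1–9. Each tube receives 0.5 ml overnight culture. Incubation 37 °C for 24 h, then turbidity read. DMSO as negative control, ciprofloxacin as reference.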

[2] = tested on: Pseudomonas aeruginosa; experiment: Antibacterial activity against Pseudomonas aeruginosa after 24 hrs by broth dilution method; outline: as §1
[3] = tested on: Bacillus subtilis; experiment: Antibacterial activity against Bacillus subtilis after 24 hrs by broth dilution method; outline: as §1
[4] = tested on: Chromobacterium violaceum; experiment: Antibacterial activity against Chromobacterium violaceum after 24 hrs by broth dilution method; outline: as §1
[5] = tested on: Klebsiella aerogenes; experiment: Antibacterial activity against Klebsiella aerogenes after 24 hrs by broth dilution method; outline: as §1
[6] = tested on: Lysinibacillus sphaericus; experiment: Antibacterial activity against Bacillus sphaericus after 24 hrs by broth dilution method
Outline: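 Broth dilution per NCCLS 1982: test agent serially diluted across tubes 1–9 of sterile nutrient broth; 0.5 ml overnight culture added to each tube; incubated at 37 °C for 24 h, then turbidity read to give the minimum inhibitory concentration. DMSO served as negative control; ciprofloxacin run alongside.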

| Structure (SMILES) | MIC [1] | MIC [2] | MIC [3] | MIC [4] | MIC [5] | MIC [6] |
| --- | --- | --- | --- | --- | --- | --- |
| CNC(=O)c1cn2c(-c3ccc(N(C)C)cc3)nc3c(NC)c(F)cc(c1=O)c32 | 12.5 µg/mL (≈ 31.8 µM) | 6.25 µg/mL (≈ 15.9 µM) | 25 µg/mL (≈ 63.5 µM) | 12.5 µg/mL (≈ 31.8 µM) | 25 µg/mL (≈ 63.5 µM) | 25 µg/mL (≈ 63.5 µM) |
| CNC(=O)c1cn2c(-c3ccccc3)nc3c(NC)c(F)cc(c1=O)c32 | 6.25 µg/mL (≈ 17.8 µM) | 12.5 µg/mL (≈ 35.7 µM) | 12.5 µg/mL (≈ 35.7 µM) | 12.5 µg/mL (≈ 35.7 µM) | inactive | 25 µg/mL (≈ 71.4 µM) |
| CCCCCc1nc2c3c(cc(F)c2n1C)c(=O)c(C(=O)NC)cn3CC | 25 µg/mL (≈ 67.1 µM) | 25 µg/mL (≈ 67.1 µM) | 25 µg/mL (≈ 67.1 µM) | 25 µg/mL (≈ 67.1 µM) | 12.5 µg/mL (≈ 33.6 µM) | 50 µg/mL (≈ 134 µM) |
| CCCc1nc2c3c(cc(F)c2n1C)c(=O)c(C(=O)NC)cn3CC | 25 µg/mL (≈ 72.6 µM) | 25 µg/mL (≈ 72.6 µM) | 12.5 µg/mL (≈ 36.3 µM) | 25 µg/mL (≈ 72.6 µM) | 12.5 µg/mL (≈ 36.3 µM) | 50 µg/mL (≈ 145 µM) |
| CNC(=O)c1cn2c(-c3ccc(F)cc3)nc3c(NC)c(F)cc(c1=O)c32 | 25 µg/mL (≈ 67.9 µM) | 25 µg/mL (≈ 67.9 µM) | 25 µg/mL (≈ 67.9 µM) | 6.25 µg/mL (≈ 17 µM) | inactive | 25 µg/mL (≈ 67.9 µM) |
| CCn1cc(C(=O)NC)c(=O)c2cc(F)c3c(nc(C(C)C)n3C)c21 | 50 µg/mL (≈ 145 µM) | 50 µg/mL (≈ 145 µM) | 12.5 µg/mL (≈ 36.3 µM) | 12.5 µg/mL (≈ 36.3 µM) | 50 µg/mL (≈ 145 µM) | 25 µg/mL (≈ 72.6 µM) |
| CNC(=O)c1cn2c(-c3ccc(Cl)cc3)nc3c(NC)c(F)cc(c1=O)c32 | 25 µg/mL (≈ 65 µM) | 25 µg/mL (≈ 65 µM) | 25 µg/mL (≈ 65 µM) | 6.25 µg/mL (≈ 16.2 µM) | inactive | 25 µg/mL (≈ 65 µM) |
| O=C(O)c1cn(C2CC2)c2cc(N3CCNCC3)c(F)cc2c1=O [CIPROFLOXACIN] | 0.39 µg/mL (≈ 1.18 µM) | 0.78 µg/mL (≈ 2.35 µM) | 0.78 µg/mL (≈ 2.35 µM) | 0.39 µg/mL (≈ 1.18 µM) | 0.78 µg/mL (≈ 2.35 µM) | 0.78 µg/mL (≈ 2.35 µM) |
| CNC(=O)c1cn2c(-c3ccc(O)cc3)nc3c(NC)c(F)cc(c1=O)c32 | 25 µg/mL (≈ 68.2 µM) | inactive | 12.5 µg/mL (≈ 34.1 µM) | 25 µg/mL (≈ 68.2 µM) | inactive | 25 µg/mL (≈ 68.2 µM) |
| CCCCc1nc2c3c(cc(F)c2n1C)c(=O)c(C(=O)NC)cn3CC | inactive | 12.5 µg/mL (≈ 34.9 µM) | inactive | 25 µg/mL (≈ 69.8 µM) | 25 µg/mL (≈ 69.8 µM) | inactive |
| CCc1nc2c3c(cc(F)c2n1C)c(=O)c(C(=O)NC)cn3CC | inactive | inactive | inactive | inactive | inactive | inactive |
| CCCCCCc1nc2c3c(cc(F)c2n1C)c(=O)c(C(=O)NC)cn3CC | inactive | 50 µg/mL (≈ 129 µM) | inactive | 25 µg/mL (≈ 64.7 µM) | 50 µg/mL (≈ 129 µM) | inactive |
| CNC(=O)c1cn2c(-c3ccc([N+](=O)[O-])cc3)nc3c(NC)c(F)cc(c1=O)c32 | 12.5 µg/mL (≈ 31.6 µM) | inactive | 12.5 µg/mL (≈ 31.6 µM) | 25 µg/mL (≈ 63.2 µM) | inactive | 12.5 µg/mL (≈ 31.6 µM) |
| CNC(=O)c1cn2c(-c3ccco3)nc3c(NC)c(F)cc(c1=O)c32 | 6.25 µg/mL (≈ 18.4 µM) | 12.5 µg/mL (≈ 36.7 µM) | 6.25 µg/mL (≈ 18.4 µM) | 6.25 µg/mL (≈ 18.4 µM) | inactive | 25 µg/mL (≈ 73.5 µM) |
| CNC(=O)c1cn2c(-c3ccc(C)cc3)nc3c(NC)c(F)cc(c1=O)c32 | 12.5 µg/mL (≈ 34.3 µM) | 6.25 µg/mL (≈ 17.2 µM) | 25 µg/mL (≈ 68.6 µM) | 6.25 µg/mL (≈ 17.2 µM) | inactive | 12.5 µg/mL (≈ 34.3 µM) |
| CNC(=O)c1cn2c(-c3ccc(OC)cc3)nc3c(NC)c(F)cc(c1=O)c32 | 25 µg/mL (≈ 65.7 µM) | 6.25 µg/mL (≈ 16.4 µM) | 12.5 µg/mL (≈ 32.9 µM) | 25 µg/mL (≈ 65.7 µM) | inactive | 12.5 µg/mL (≈ 32.9 µM) |
| CCn1cc(C(=O)NC)c(=O)c2cc(F)c3c(nc(CC(C)C)n3C)c21 | inactive | 25 µg/mL (≈ 69.8 µM) | inactive | 25 µg/mL (≈ 69.8 µM) | 12.5 µg/mL (≈ 34.9 µM) | inactive |
